ChEMBL document CHEMBL4325852, “Design, synthesis, and discovery of ocotillol-type amide derivatives as orally available modulators of P-glycoprotein-mediated multidrug resistance” (Eur J Med Chem, 2019)

How the values were obtained:
Format in all cases: cell-based
[1] = Cytotoxicity against human KBV cells assessed as cell survival at 10 uM after 72 hrs by MTT assay relative to control; conditions: read-out: Survival
Procedure, shortened: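 KBV (Pgp-overexpressing MDR line) grown in DMEM/10% FCS, kept in 10 nM paclitaxel; seeded, compound (DMSO stock) added next day, 72 h; MTT 2 h, formazan in DMSO, A570 gives survival vs DMSO solvent control; n = 1-3 independent experiments, mean ± SD.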

[2] = molecular target: T1, ATP-dependent translocase ABCB1 (Homo sapiens, UniProt P08183); assay: Reversal of P-gp-mediated multidrug resistance in human KBV cells assessed as potentiation of paclitaxel-induced cytotoxicity by measuring cell survival at 10 uM after 72 hrs by MTT assay (reference value: 104 +/- 8%)
T1 sequence (P08183 whole entry): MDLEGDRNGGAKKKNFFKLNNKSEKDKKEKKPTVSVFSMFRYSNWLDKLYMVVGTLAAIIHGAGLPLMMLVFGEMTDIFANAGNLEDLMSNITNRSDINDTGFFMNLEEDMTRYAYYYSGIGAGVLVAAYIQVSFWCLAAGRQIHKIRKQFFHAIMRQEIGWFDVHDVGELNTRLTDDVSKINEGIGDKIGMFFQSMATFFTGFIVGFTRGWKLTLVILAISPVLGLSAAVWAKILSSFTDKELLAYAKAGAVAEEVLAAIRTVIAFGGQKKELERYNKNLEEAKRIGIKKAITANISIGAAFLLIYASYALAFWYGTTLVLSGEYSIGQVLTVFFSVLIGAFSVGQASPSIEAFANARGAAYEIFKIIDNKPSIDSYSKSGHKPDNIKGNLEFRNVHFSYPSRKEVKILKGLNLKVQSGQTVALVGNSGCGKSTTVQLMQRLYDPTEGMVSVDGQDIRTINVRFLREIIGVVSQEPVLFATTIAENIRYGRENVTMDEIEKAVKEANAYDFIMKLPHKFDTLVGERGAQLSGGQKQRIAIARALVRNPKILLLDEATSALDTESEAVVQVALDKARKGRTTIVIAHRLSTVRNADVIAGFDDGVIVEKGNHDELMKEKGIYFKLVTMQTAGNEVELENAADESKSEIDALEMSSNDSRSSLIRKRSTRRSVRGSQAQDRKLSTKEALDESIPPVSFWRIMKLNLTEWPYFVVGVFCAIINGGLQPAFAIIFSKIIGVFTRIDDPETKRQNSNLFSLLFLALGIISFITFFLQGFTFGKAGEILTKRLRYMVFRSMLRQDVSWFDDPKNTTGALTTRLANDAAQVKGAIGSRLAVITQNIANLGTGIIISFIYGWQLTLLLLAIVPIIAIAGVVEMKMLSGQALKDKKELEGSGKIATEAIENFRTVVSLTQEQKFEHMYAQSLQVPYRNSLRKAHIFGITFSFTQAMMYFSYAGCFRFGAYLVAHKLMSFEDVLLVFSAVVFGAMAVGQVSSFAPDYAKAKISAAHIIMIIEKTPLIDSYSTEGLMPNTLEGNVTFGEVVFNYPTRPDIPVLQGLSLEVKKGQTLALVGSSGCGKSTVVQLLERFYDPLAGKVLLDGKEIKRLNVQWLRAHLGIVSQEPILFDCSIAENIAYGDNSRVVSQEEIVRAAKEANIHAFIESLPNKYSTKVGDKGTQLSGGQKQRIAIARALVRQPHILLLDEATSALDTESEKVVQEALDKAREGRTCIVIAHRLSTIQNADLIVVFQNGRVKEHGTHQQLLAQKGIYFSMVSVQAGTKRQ

[3] = molecular target: T1, ATP-dependent translocase ABCB1; assay: Reversal of P-gp-mediated multidrug resistance in human KBV cells assessed as potentiation of paclitaxel-induced cytotoxicity by measuring cell survival at 5 uM after 72 hrs by MTT assay (reference value: 104 +/- 8%)

Compound	viability at 72 h, 10 µM [1] [%]	Survival [2] [%]	Survival [3] [%]
CC(C)(C)OC(=O)NCCCCCCCC(=O)N[C@H]1CC[C@]2(C)[C@H]3C[C@@H](O)[C@@H]4[C@@H]([C@]5(C)CC[C@@H](C(C)(C)O)O5)CC[C@@]4(C)[C@]3(C)CC[C@H]2C1(C)C	111	41	54
CC(C)(O)[C@H]1CC[C@@](C)([C@H]2CC[C@]3(C)[C@@H]2[C@H](O)C[C@@H]2[C@@]4(C)CC[C@H](NC(=O)CCCCCN)C(C)(C)[C@@H]4CC[C@]23C)O1	86	91	91
CC(C)(O)[C@@H]1CC[C@@](C)([C@H]2CC[C@]3(C)[C@@H]2[C@H](O)C[C@@H]2[C@@]4(C)CC[C@H](NC(=O)CCCCCN)C(C)(C)[C@@H]4CC[C@]23C)O1	79	101	105
CC(C)(O)[C@H]1CC[C@@](C)([C@H]2CC[C@]3(C)[C@@H]2[C@H](O)C[C@@H]2[C@@]4(C)CC[C@H](NC(=O)CCCCCCCN)C(C)(C)[C@@H]4CC[C@]23C)O1	80	38	84
CC(C)(O)[C@@H]1CC[C@@](C)([C@H]2CC[C@]3(C)[C@@H]2[C@H](O)C[C@@H]2[C@@]4(C)CC[C@H](O)C(C)(C)[C@@H]4CC[C@]23C)O1	111	104	
CC(C)(O)[C@@H]1CC[C@@](C)([C@H]2CC[C@]3(C)[C@@H]2[C@H](O)C[C@@H]2[C@@]4(C)CC[C@H](NC(=O)c5cccnc5)C(C)(C)[C@@H]4CC[C@]23C)O1	91	61	115
CC(C)(O)[C@@H]1CC[C@@](C)([C@H]2CC[C@]3(C)[C@@H]2[C@H](O)C[C@@H]2[C@@]4(C)CC[C@H](NC(=O)CCCN)C(C)(C)[C@@H]4CC[C@]23C)O1	105	102	111
CC(C)(O)[C@H]1CC[C@@](C)([C@H]2CC[C@]3(C)[C@@H]2[C@H](O)C[C@@H]2[C@@]4(C)CC[C@H](NC(=O)c5ccccc5O)C(C)(C)[C@@H]4CC[C@]23C)O1	100	40	51
CC(C)(O)[C@@H]1CC[C@@](C)([C@H]2CC[C@]3(C)[C@@H]2[C@H](O)C[C@@H]2[C@@]4(C)CC[C@H](NC(=O)c5ccccc5)C(C)(C)[C@@H]4CC[C@]23C)O1	116	48	90
CC(C)(O)[C@H]1CC[C@@](C)([C@H]2CC[C@]3(C)[C@@H]2[C@H](O)C[C@@H]2[C@@]4(C)CC[C@H](NC(=O)c5ccccc5)C(C)(C)[C@@H]4CC[C@]23C)O1	101	39	59
CC(C)(O)[C@H]1CC[C@@](C)([C@H]2CC[C@]3(C)[C@@H]2[C@H](O)C[C@@H]2[C@@]4(C)CC[C@H](NC(=O)CN)C(C)(C)[C@@H]4CC[C@]23C)O1	103	49	99
CC(C)(C)OC(=O)Nc1ccc(C(=O)N[C@H]2CC[C@]3(C)[C@H]4C[C@@H](O)[C@@H]5[C@@H]([C@]6(C)CC[C@H](C(C)(C)O)O6)CC[C@@]5(C)[C@]4(C)CC[C@H]3C2(C)C)cc1	77	46	54
CCCC(=O)N[C@H]1CC[C@]2(C)[C@H]3C[C@@H](O)[C@@H]4[C@@H]([C@]5(C)CC[C@H](C(C)(C)O)O5)CC[C@@]4(C)[C@]3(C)CC[C@H]2C1(C)C	103	55	89
CC(C)(O)[C@H]1CC[C@@](C)([C@H]2CC[C@]3(C)[C@@H]2[C@H](O)C[C@@H]2[C@@]4(C)CC[C@H](O)C(C)(C)[C@@H]4CC[C@]23C)O1	94	95	
